Tests used:
[1] = Inhibition of PDE4
Method in brief: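 PDE4 from bovine aorta media layer; [³H]-cAMP hydrolysis, two-step assay, with 1 mM EGTA and cGMP 50 added to suppress PDE3, 50 mM Tris-HCl pH 7.5, 2 mM magnesium acetate, 1 mg/mL BSA, 1% DMSO. IC50 by regression over concentration-response data, mean of three runs.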

[2] = target: T1, cGMP-dependent 3',5'-cyclic phosphodiesterase (Bos taurus) (UniProt P14099); assay: Inhibition of bovine aorta PDE2 at 10 uM in absence of cGMP
T1 sequence (whole entry): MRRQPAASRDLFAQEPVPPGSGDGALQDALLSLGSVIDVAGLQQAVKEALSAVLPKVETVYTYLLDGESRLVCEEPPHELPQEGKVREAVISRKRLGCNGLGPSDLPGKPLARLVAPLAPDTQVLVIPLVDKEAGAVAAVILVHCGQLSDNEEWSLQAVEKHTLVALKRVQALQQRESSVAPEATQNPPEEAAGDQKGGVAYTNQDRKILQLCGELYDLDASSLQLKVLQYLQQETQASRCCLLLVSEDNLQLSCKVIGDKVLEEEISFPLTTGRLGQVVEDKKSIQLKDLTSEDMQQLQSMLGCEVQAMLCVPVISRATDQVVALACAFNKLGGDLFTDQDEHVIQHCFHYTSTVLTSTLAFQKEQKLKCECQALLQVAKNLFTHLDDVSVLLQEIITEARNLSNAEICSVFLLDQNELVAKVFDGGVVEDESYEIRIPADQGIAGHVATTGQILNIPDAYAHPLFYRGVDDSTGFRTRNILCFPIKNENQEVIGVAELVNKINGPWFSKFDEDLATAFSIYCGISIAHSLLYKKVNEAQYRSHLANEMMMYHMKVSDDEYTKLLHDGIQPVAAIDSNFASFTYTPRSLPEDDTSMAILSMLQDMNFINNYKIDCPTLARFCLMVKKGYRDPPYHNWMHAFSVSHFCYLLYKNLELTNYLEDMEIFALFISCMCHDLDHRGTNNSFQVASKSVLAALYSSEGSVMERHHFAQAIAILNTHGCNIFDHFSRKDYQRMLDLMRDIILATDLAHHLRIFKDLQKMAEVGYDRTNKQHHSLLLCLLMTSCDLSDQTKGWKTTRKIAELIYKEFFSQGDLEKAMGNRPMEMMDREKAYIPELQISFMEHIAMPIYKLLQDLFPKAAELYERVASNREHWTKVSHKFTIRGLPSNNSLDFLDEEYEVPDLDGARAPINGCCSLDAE

[3] = Inhibition of PDE1 at 10 uM in absence of calmodulin
[4] = target: T2, cGMP-dependent 3',5'-cyclic phosphodiesterase (Bos taurus, UniProt P14099); assay: Inhibition of bovine aorta PDE2 in presence of cGMP
T2 sequence (P14099 whole entry): T1 sequence (whole entry)
Method in brief: (§1)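 PDE2 isolated from cultured bovine aortic endothelial cells; two-step assay using [³H]-cAMP plus 1 mM EGTA in 50 mM Tris-HCl pH 7.5, 2 mM magnesium acetate, 1 mg/mL BSA; activated state with 5 cGMP. DMSO 1% final; IC50 by regression from concentration-response curves, three determinations.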

[5] = Inhibition of PDE5 at 10 uM
Method in brief: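 Bovine aortic media PDE5 measured as [³H]-cGMP hydrolysis in two-step assay with 1 mM EGTA, 50 mM Tris-HCl pH 7.5, 2 mM magnesium acetate, 1 mg/mL BSA; inhibitor in DMSO, 1% final.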

[6] = Inhibition of PDE3 at 10 uM
Method in brief: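 Bovine aortic media PDE3, two-step assay with [³H]-cAMP plus 1 mM EGTA in Tris-HCl 50 mM pH 7.5, 2 mM Mg acetate, BSA 1 mg/mL; rolipram 50 present to block PDE4 contamination. DMSO 1% final.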

[7] = Inhibition of PDE1 in presence of calmodulin
Method in brief: (§2)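 PDE1 purified from bovine aorta media layer; two-step radioassay with [³H]-cGMP substrate in 50 mM Tris-HCl pH 7.5, 2 mM magnesium acetate, 1 mg/mL BSA. Calmodulin-activated state: 18 nM calmodulin plus 10 mM CaCl₂. Inhibitors from DMSO, 1% final. IC50 by regression from concentration-response curves, mean of three determinations.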

[8] = test system: PBMC; assay: Antiinflammatory activity in human PBMC assessed as inhibition of LPS-stimulated TNFalpha release after 24 hrs by trypan blue exclusion test; format: functional, cell-based; conditions: in the assay text read “ELISA” for “trypan blue exclusion test”
Method in brief: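 Human PBMCs from density-gradient interface, washed in HBSS-CMF, 2 × 10⁶ cells/mL, exposed to drug 10^-8 to 10^-5 M with or without Salmonella abortus equi LPS, 24 h, 37 °C, 5% CO₂. Supernatants stored at -80 °C, then TNFα measured by two-site ELISA (OD 450 nm, o-phenylenediamine), interpolated on standard curve by four-parameter logistics; viability by Trypan blue exclusion.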

[9] = Inhibition of PDE1 at 10 uM in presence of calmodulin; method in brief: as §2
[10] = target: T1, cGMP-dependent 3',5'-cyclic phosphodiesterase (Bos taurus); assay: Inhibition of bovine aorta PDE2 at 10 uM in presence of cGMP; method in brief: as §1

SMILES: CNc1nc(C)nc2c(-c3cccc4ccccc34)cnn12
- IC50 [1]: 210 nM

SMILES: CCCc1nc(NC)c2ncn(Cc3ccccc3)c2n1
- IC50 [1]: 88 nM

SMILES: CNc1nc(C)nc2c(-c3ccco3)cnn12
- IC50 [1]: 3100 nM

SMILES: CNc1nc(C)nc2c(-c3ccccc3Cl)cnn12
- IC50 [1]: 2900 nM

SMILES: CNc1nc(C)nc2c(Cc3ccccc3)cnn12
- inhibition [2]: 19%
- inhibition [3]: 37%
- IC50 [4]: 56000 nM
- inhibition [5]: 33%
- IC50 [1]: 98 nM
- inhibition [6]: 8.6%
- IC50 [7]: 14000 nM

SMILES: CNc1nc(C)nc2c(Cc3ccc4ccccc4c3)cnn12
- IC50 [1]: 270 nM

SMILES: CNc1nc(C)nc2c(-c3cccs3)cnn12
- IC50 [1]: 2400 nM

SMILES: CNc1nc(C)nc2c1ncn2Cc1ccccc1OC
- IC50 [1]: 61 nM

SMILES: CNc1nc(C(F)(F)F)nc2c(Cc3ccccc3OC)cnn12
- inhibition [2]: 16%
- inhibition [3]: 20%
- inhibition [5]: 74%
- IC50 [1]: 11 nM
- inhibition [6]: 24%
- Activity [8]: Dose-dependent effect

SMILES: CNc1nc(C)nc2c(Cc3ccoc3)cnn12
- IC50 [1]: 78 nM

SMILES: CC#Cc1cnn2c(NC)nc(C)nc12
- IC50 [1]: 6400 nM

SMILES: CCCc1nc(NC)c2ncn(Cc3ccccc3OC)c2n1
- IC50 [1]: 7 nM

SMILES: CNc1nc(C)nc2c(C(=O)c3ccccc3)cnn12
- inhibition [2]: 15%
- inhibition [3]: 16%
- inhibition [9]: 29%
- inhibition [5]: 8%
- IC50 [1]: 120 nM
- inhibition [6]: 11%
- inhibition [10]: 17%

SMILES: CNc1nc(C)nc2c(-c3cccc(C(F)(F)F)c3)cnn12
- IC50 [1]: 130 nM

SMILES: CNc1nc(C)nc2c(-c3cc4ccccc4s3)cnn12
- IC50 [1]: 3500 nM

SMILES: CCCc1nc(NC)n2ncc(Cc3ccccc3OC)c2n1
- inhibition [2]: 19%
- inhibition [3]: 27%
- inhibition [9]: 35%
- inhibition [5]: 38%
- IC50 [1]: 13 nM
- inhibition [6]: 16%
- Activity [8]: Dose-dependent effect
- inhibition [10]: 31%

SMILES: CNc1nc(C)nc2c1ncn2Cc1ccccc1
- IC50 [1]: 280 nM

SMILES: CCC(O)c1cnn2c(NC)nc(C)nc12 (stereo not given)
- IC50 [1]: 4800 nM

SMILES: CNc1nc(C)nc2c(-c3cccc(C(C)=O)c3)cnn12
- IC50 [1]: 540 nM

SMILES: CNc1nc(C)nc2c(Cc3ccco3)cnn12
- IC50 [1]: 100 nM

SMILES: CCCc1nc(NC)n2ncc(Cc3ccccc3)c2n1
- inhibition [2]: 20%
- inhibition [3]: 24%
- inhibition [9]: 25%
- inhibition [5]: 16%
- IC50 [1]: 48 nM
- inhibition [6]: 10%
- inhibition [10]: 20%

SMILES: CNc1nc(C)nc2c(-c3ccccc3)cnn12
- inhibition [2]: 3.6%
- inhibition [3]: 21%
- inhibition [9]: 20%
- inhibition [5]: 11%
- IC50 [1]: 270 nM
- inhibition [6]: 2.7%
- inhibition [10]: 11%

SMILES: CNc1nc(C)nc2c(Cc3cccs3)cnn12
- IC50 [1]: 70 nM

SMILES: CNc1nc(C(F)(F)F)nc2c(Cc3ccccc3)cnn12
- IC50 [1]: 77 nM
- Activity [8]: Dose-dependent effect

SMILES: CNc1nc(C)nc2c(-c3cc4ccccc4o3)cnn12
- IC50 [1]: 6200 nM

SMILES: CCCC#Cc1cnn2c(NC)nc(C)nc12
- IC50 [1]: 410 nM

SMILES: CNc1nc(C(F)(F)F)nc2c1ncn2Cc1ccccc1OC
- IC50 [1]: 1.4 nM

SMILES: CNc1nc(C)nc2c(-c3cccc([N+](=O)[O-])c3)cnn12
- IC50 [1]: 1200 nM
